Screening results deposited in PubChem by several laboratories.
M1 antagonist: antagonists of rat M1 muscarinic receptor. CHO-M1 cells, Fluo-4 calcium, ACh EC80 antagonist mode; active compounds read low. hit rate 3.4% among 64,000. B-score at 10 µM;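 active means calcium fluorescence response, raw or row-and-column corrected B-score, differing from the plate sample mean either way at a set confidence level, mostly lower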
RORA act: activators of orphan receptor RORA, primary screen, cell-based, luminescence. Nuclear receptor ROR-alpha (Homo sapiens), P35398. CHO-K1 Gal4-RORA LBD luciferase reporter; percent increase over mock-subtracted basal signal. activation, % at 10 µM. hit rate 1.5% among 65,000;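 active means activation above the mean of all tested compounds plus 3 SD, cut at about 49% in these data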
Target sequence (P35398 whole entry, looked up, the tested form may be a part): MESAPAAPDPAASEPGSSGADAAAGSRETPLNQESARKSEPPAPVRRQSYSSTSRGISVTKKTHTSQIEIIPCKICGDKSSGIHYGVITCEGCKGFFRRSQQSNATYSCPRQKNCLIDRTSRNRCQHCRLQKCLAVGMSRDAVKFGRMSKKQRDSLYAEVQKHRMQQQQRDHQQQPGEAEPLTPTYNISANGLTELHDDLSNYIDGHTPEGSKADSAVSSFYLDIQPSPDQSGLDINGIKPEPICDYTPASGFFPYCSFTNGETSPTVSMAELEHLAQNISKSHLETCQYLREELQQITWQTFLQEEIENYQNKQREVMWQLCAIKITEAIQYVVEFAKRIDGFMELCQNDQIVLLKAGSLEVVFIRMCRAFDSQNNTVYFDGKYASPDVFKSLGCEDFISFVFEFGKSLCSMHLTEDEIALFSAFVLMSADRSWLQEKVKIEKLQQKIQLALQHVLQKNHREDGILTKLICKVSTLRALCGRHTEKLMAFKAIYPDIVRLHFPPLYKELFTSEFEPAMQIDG
SF1 activator: activators of human SF-1, primary screen, cell-based, CHO-K1, Gal4-SF-1 LBD, luciferase luminescence; Steroidogenic factor 1 (Homo sapiens), Q13285; CHO-K1 Gal4-SF-1 LBD luciferase reporter; % increase over DMSO SF-1-specific signal; activation, % at 10 µM; hit rate 1.9% among 65,000; AID 522, 2006;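 active means activation above the mean activation of all tested compounds plus 3 SD, cut at about 50% in these data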
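Assay system – CHO-K1 cells with Gal4–hSF-1 LBD chimera plus Gal4-driven luciferase · Quantity – 4,000 cells per well · Times – compound added 1 h post-seeding, 20 h exposure at 37 °C, 5% CO2 · Measured by – luciferase light emission · Benchmarks – DMSO and mock-transfected background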
D1 allo mod: D1 CRE-luciferase signal change, two-sided – cell-based, HEK293 D1, dopamine EC30, D1 allosteric modulator project, primary screen; D(1A) dopamine receptor (Homo sapiens), P21728; dopamine EC30 potentiation; actives deviate in either direction; B-score at 10 µM; hit rate 5.9% among 58,000; AID 641, 2007;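 active means luminescence count or its row- and column-corrected plate score outside the 99.7% band of the plate's sample wells, on either side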
M1 agonist: M1 muscarinic receptor agonists, primary screen, CHO-M1 cells, Fluo-4 calcium, agonist mode; B-score at 10 µM; Fluo-4 calcium fluorescence; active compounds read high; AID 626, 2007; hit rate 3% among 64,000;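 active means fluorescence rise, raw or as B-score row- and column-corrected plate score, outside the 99.7% band of its plate's samples, either direction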
Htt clearance: clearance of mutant huntingtin inclusions, primary screen, imaging, HeLa Exon1htt(103Q)mCFP, confocal imaging; aggregate imaging; zero = plate's median compound well; inhibition, % at 1.5 µM; hit rate 0.42% among 47,000;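 active means inhibition of aggregate fluorescence above about 70%, also judged a hit by eye on the cell image, limit read from the data, passing the limit was not always enough; inconclusive means no rule stated for this call; inactive means not judged a hit on image review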;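 further: cells exposed to compound for three days before fixation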
M1 antag conf: rat M1 muscarinic receptor antagonists, confirmation, CHO cells, Fluo-4 calcium, duplicate; calcium response (max-min fluorescence) at 10 µM; hit rate 43% among 1,700; AID 677, 2007; shares compounds with M1 antagonist; ACh EC80 antagonism; active compounds read low;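 active means calcium response below the same-plate mean of wells given acetylcholine alone at its 80%-effect dose, minus 3 SD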
mGluR4 antag: human mGluR4 response to M1 antagonist hits, M1 allosteric modulator project, cell-based, antagonist mode, secondary assay 1 | shares compounds with M1 antagonist | CHO-mGluR4 calcium flux, Fluo-4 fluorescence, glutamate EC80; active compounds read low | fluorescence response (max-min) at 10 µM | hit rate 0.9% among 1,700;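 active means fluorescence response below the plate's average for near-maximal glutamate wells, less 3 SD of those wells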;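 further: raw unnormalized fluorescence span taken in the window right after glutamate addition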
Numbers stand for hits; – = inactive; ? = inconclusive; · = no result shown. Shown are actives, neighbours in structure and some others; about 11% of the full set was active somewhere.

SMILES	M1 antagonist	RORA act	SF1 activator	D1 allo mod	M1 agonist	Htt clearance	M1 antag conf	mGluR4 antag
Fc1ccc(Sc2cc(Cl)c(-c3ccccc3)nn2)cc1	·	·	·	·	·	–	·	·
O=C(Nc1cc(N2CCOCC2)ncn1)NC1(C(F)(F)F)Oc2ccccc2O1	·	·	·	·	·	–	·	·
O=c1c2ccccc2nnn1CSc1nnc(C2COc3ccccc3O2)n1-c1ccccc1 (stereo unspecified)	-2.4	–	–	–	–	·	–	159
Cc1cc(-c2ccco2)n(CC(=O)NCc2ccccc2)n1	·	·	·	·	·	–	·	·
CS(=O)(=O)N(CC(=O)N1CCC(C(N)=O)CC1)c1ccc(Oc2ccccc2)cc1	-1.6	–	–	–	–	·	–	–
Cc1nc(NC2=NCN(CCCN3CCOCC3)CN2)nc2c(C)cccc12	-7.41	–	–	–	–	–	47.6	–
COC(=O)c1ccc2[nH]c(C)cc(=O)c2c1	-6.47	–	–	–	–	–	210	–
COc1ccccc1-c1nc(-c2ccc(Br)cc2)no1	–	–	–	·	–	·	·	·
CCN(CC)CCn1c(OC)cc(=O)[nH]c1=O	-2.42	–	–	–	–	·	–	–
O=C(NCCCNCCCNC(=O)c1ccccn1)c1ccccn1	–	–	–	–	–	·	·	·
O=C(NC12CC3CC(CC(C3)C1)C2)N1CCN(C(=O)C2CCCO2)CC1 (stereo unspecified)	-1.8	–	–	–	–	·	–	–
Cc1cc(Cl)ccc1OCCCC(=O)N1CCN(C)CC1	·	·	·	·	·	–	·	·
Cc1cccc2cc(CN(Cc3nnnn3C3CCCCC3)C3CCCC3)c3nnnn3c12	·	·	·	·	·	–	·	·
CCOC(=O)c1c(NC(=O)c2nc3n(n2)C(C(F)F)CC(C)N3)sc2c1CCCC2 (stereo unspecified)	-5.65	–	–	–	–	·	–	–
COc1ccc(OCC(=O)Nc2ccc(C)cc2)cc1	-14	–	–	–	–	–	–	–
CCNc1nc(NCC)nc(OCCOC(C)=O)n1	·	·	·	·	·	–	·	·
O=C(Nn1cnnc1)c1cc2c(s1)CCCCC2	–	–	–	–	–	·	·	·
O=C(Nc1cccc(Cl)c1N1CCCC1)c1cccc(-c2cc3ccccc3oc2=O)c1	·	·	·	·	·	–	·	·
Cc1c(Cl)cccc1N1C(=O)C2ON(c3ccccc3)C(c3cccnc3)C2C1=O (stereo unspecified)	-2.1	–	–	·	–	·	–	–
CCOC(=O)C1=C(N)OC2=C(C(=O)CC(C)(C)C2)C1c1cccs1 (stereo unspecified)	·	·	·	·	·	–	·	·
Cc1cc(S(=O)(=O)Nc2cc(C)c(O)c(C)c2)c(C)s1	·	·	·	·	·	–	·	·
Cc1cc2ncn(C(=O)c3c(-c4ccccc4Cl)noc3C)c2cc1C	-5.5	–	–	–	–	·	264	–
OC(COc1ccc2c(c1)OCO2)CN1CCc2ccccc2C1 (stereo unspecified)	–	–	–	–	–	·	·	·
COc1ccc(S(=O)(=O)N2CCC[C@H]2C(=O)NC2=NCCS2)cc1	·	·	·	·	·	–	·	·
c1ccc(N2CCN(c3cnccn3)CC2)nc1	–	–	–	·	–	–	·	·
SMILES	M1 antagonist	RORA act	SF1 activator	D1 allo mod	M1 agonist	Htt clearance	M1 antag conf	mGluR4 antag
Cc1ccc(CNC(=O)C2CCC(CNc3c(N4CCOCC4)c(=O)c3=O)CC2)cc1 (stereo unspecified)	·	·	·	·	·	–	·	·
COc1ccccc1S(=O)Cc1ccc(C(=O)NCCc2ccc(Cl)cc2)o1 (stereo unspecified)	-3.2	–	–	–	–	·	–	–
O=C1c2ccccc2C(=O)N1CC1=CCS(=O)(=O)C1	-2	–	–	–	–	–	–	–
CCC12CN(C(=O)c3ccc(OC)cc3)CC(CC)(CN(C(=O)c3ccc(OC)cc3)C1)C2=O	–	–	–	–	–	–	·	·
CCc1nc2c(cnn2-c2ccc(F)cc2)c(=O)n1-c1ccc(N2CCC(C)CC2)cc1	·	·	·	·	·	–	·	·
O=C(CCn1c(=O)oc2ccccc21)NCc1cccs1	–	–	–	–	–	–	·	·
Cc1sc2ncnc(OCC(=O)c3ccc(S(=O)(=O)N4CCCC4)cc3)c2c1C	-3.1	–	–	–	–	·	–	–
CCOC(=O)c1ccc(N2C(=O)C3C(C2=O)C(C(=O)c2ccc(Cl)cc2)N2CCCC32)cc1 (stereo unspecified)	-1.7	–	–	–	–	–	–	–
CCCCCOC(=O)CSc1nc2c(c(=O)[nH]c(=O)n2C)n1Cc1ccc(Cl)cc1	–	–	–	–	–	–	·	·
O=C(NCCCn1ccnc1)C1c2ccccc2Oc2ccccc21	-5.99	–	–	-2.46	–	·	309	–
Nc1c(NCCC2=CCCCC2)c(=O)[nH]c(=O)n1Cc1ccccc1	–	–	–	·	–	–	·	·
Cc1ccc(S(=O)(=O)N2CCC(C(=O)N3CCC[C@H]3C(=O)NCc3ccco3)CC2)cc1	-2.2	–	–	–	–	·	555	–
CCOc1ccccc1NC(=O)c1cc(CC(C)C)oc1C	-2.4	–	–	–	–	–	–	–
O=C(O)c1ccc(NC(=O)C2CC=CCC2C(=O)O)cc1 (stereo unspecified)	-7.2	–	–	–	–	–	–	–
CCn1c2ccccc2c2nc3cc(OC)c(OC)cc3nc21	-5.7	–	–	–	–	?	–	154
O=S(=O)(Cc1ccccc1)c1cnc2ccccc2n1	·	·	·	·	·	–	·	·
C/C(=C1/SC(N2CCCC2)=NC1=O)c1ccc(Br)cc1	–	–	–	–	–	–	·	·
CCSc1ncnc2c1sc1nc(-c3ccco3)c3c(c12)CC(C)(C)OC3	·	·	·	·	·	–	·	·
Cc1cc(NC(=O)CSc2nc3sc(C)c(C)c3c(=O)n2C2CCCC2)no1	·	·	·	·	·	–	·	·
Cc1ccc(-c2nnn(CC(=O)N3CCN(c4ccccc4)CC3)n2)o1	-4.16	–	–	–	–	–	–	–
O=C(CN1C(=O)C2C3C=CC(C3)C2C1=O)N1CCc2ccccc2C1 (stereo unspecified)	–	–	–	–	–	–	·	·
Cc1cc(-c2ccccc2)c2nncn2n1	-14	–	–	–	–	·	–	–
CCOC(=O)C1=C(O)CCn2c1nc1ccccc12	-2.3	–	–	–	–	·	–	–
